Reference: ChEMBL document CHEMBL1147539, “Synthesis and biological evaluation of novel, selective, nonsteroidal glucocorticoid receptor antagonists” (Bioorg Med Chem Lett, 2004)
Values belong to the compound of their own block, whether it stands above or below them.

Assays:
[1] = target: T1, Glucocorticoid receptor (Homo sapiens, UniProt P04150); test: Displacement of [3H]dexamethasone from human Glucocorticoid receptor (GR); Value ranges from 1273-2947 nM
T1 sequence (P04150 whole entry): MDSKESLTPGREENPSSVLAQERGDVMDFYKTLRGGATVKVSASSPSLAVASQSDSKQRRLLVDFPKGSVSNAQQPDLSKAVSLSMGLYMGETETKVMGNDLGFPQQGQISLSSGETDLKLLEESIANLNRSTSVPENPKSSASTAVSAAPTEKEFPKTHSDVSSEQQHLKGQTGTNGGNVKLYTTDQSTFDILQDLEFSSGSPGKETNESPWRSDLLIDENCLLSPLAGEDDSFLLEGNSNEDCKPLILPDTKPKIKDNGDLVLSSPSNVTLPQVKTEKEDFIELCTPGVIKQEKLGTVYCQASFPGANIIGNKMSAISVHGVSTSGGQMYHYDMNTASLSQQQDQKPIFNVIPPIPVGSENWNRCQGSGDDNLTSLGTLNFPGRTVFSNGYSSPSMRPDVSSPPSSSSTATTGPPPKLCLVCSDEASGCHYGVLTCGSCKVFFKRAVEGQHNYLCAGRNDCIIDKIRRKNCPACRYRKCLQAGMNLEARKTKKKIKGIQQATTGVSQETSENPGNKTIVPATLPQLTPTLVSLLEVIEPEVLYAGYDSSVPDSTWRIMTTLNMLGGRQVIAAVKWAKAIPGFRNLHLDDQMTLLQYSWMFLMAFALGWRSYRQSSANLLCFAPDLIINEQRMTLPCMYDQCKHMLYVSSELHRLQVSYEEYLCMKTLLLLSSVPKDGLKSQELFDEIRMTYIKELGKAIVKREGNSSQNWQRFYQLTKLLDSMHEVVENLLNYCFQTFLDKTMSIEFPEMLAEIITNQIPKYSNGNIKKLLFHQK
Procedure, shortened: (§1)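 Binding to human GR; IC50 reported as the geometric mean of two experiments (three for some values), each run in duplicate, with the range of the experiments given.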

[2] = target: T1, Glucocorticoid receptor; test: Effect on human Glucocorticoid receptor (GR) in a whole cell assay to measure functional cellular GR-antagonism (GRAF)
[3] = target: T1, Glucocorticoid receptor
[4] = target: T1, Glucocorticoid receptor; test: Displacement of [3H]dexamethasone from human Glucocorticoid receptor (GR); Value ranges from 28-34 nM
[5] = target: T1, Glucocorticoid receptor; remark: listed apart in the source
[6] = target: T1, Glucocorticoid receptor; test: Effect on functional cellular GR-antagonism (GRAF) in human Glucocorticoid receptor (GR) expressing cells
Procedure, shortened: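 Whole-cell functional GR antagonism measured in a genetically engineered mammalian cell line expressing GR; IC50 determined from 12-concentration compound curves.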

[7] = target: T1, Glucocorticoid receptor; test: Displacement of [3H]dexamethasone from human Glucocorticoid receptor (GR); Value ranges from 559-1423 nM; procedure, shortened: as §1
[8] = target: T1, Glucocorticoid receptor; test: Displacement of [3H]dexamethasone from human Glucocorticoid receptor (GR); Value ranges from 9-12 nM
[9] = target: T1, Glucocorticoid receptor; remark: listed apart in the source
[10] = target: T1, Glucocorticoid receptor; test: Displacement of [3H]dexamethasone from human Glucocorticoid receptor (GR); Value ranges from 106-131 nM
[11] = target: T1, Glucocorticoid receptor; test: Displacement of [3H]dexamethasone from human Glucocorticoid receptor (GR); Value ranges from 26-67 nM; procedure, shortened: as §1
[12] = target: T1, Glucocorticoid receptor; test: Displacement of [3H]dexamethasone from human Glucocorticoid receptor (GR); Value ranges from 150-220 nM; procedure, shortened: as §1
[13] = target: T1, Glucocorticoid receptor; test: Displacement of [3H]dexamethasone from human Glucocorticoid receptor (GR); Value ranges from 681-974 nM; procedure, shortened: as §1
[14] = target: T1, Glucocorticoid receptor; test: Displacement of [3H]dexamethasone from human Glucocorticoid receptor (GR); Value ranges from 39-94 nM
[15] = target: T1, Glucocorticoid receptor; test: Displacement of [3H]dexamethasone from human Glucocorticoid receptor (GR); Value ranges from 949-1169 nM; procedure, shortened: as §1
[16] = target: T2, Mineralocorticoid receptor (Homo sapiens, UniProt P08235); test: Displacement of [3H]aldosterone from human Mineralocorticoid receptor
T2 sequence (P08235 whole entry): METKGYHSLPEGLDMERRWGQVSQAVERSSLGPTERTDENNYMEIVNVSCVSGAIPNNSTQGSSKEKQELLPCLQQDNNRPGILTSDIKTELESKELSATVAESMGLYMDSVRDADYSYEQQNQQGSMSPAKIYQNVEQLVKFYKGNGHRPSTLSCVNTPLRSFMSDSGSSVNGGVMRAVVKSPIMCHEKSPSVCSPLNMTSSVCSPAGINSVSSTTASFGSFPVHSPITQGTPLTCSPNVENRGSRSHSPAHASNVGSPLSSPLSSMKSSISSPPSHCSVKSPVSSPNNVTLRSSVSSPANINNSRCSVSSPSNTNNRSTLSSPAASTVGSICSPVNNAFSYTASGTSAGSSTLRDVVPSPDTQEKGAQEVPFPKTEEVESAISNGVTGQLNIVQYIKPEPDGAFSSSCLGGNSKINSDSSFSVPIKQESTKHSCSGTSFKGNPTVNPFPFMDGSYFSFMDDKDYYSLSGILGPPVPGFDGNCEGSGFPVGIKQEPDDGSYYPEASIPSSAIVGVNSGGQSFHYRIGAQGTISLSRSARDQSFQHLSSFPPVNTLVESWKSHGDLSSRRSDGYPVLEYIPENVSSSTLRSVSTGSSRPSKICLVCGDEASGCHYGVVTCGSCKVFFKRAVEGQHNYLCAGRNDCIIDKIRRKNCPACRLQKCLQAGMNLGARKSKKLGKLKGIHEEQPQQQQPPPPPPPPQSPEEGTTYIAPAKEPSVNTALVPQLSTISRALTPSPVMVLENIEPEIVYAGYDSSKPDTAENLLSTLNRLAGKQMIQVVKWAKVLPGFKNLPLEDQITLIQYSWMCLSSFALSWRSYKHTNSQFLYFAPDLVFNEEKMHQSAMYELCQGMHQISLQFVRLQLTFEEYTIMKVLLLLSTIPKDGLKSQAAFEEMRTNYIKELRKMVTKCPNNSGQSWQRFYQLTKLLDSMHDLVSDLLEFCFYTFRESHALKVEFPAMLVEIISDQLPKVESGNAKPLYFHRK
Procedure, shortened: (§2)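 Human steroid receptor (PR, MR, AR, ERα) binding measured by radioligand displacement, with IC50s determined in duplicate. Values without a range come from a single experiment, and values with a range are geometric means of repeat experiments.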

[17] = target: T1, Glucocorticoid receptor; test: Displacement of [3H]dexamethasone from human Glucocorticoid receptor (GR); Value ranges from 2-2 nM
[18] = target: T3, Androgen receptor (Homo sapiens, UniProt P10275); test: Displacement of [3H]mibolerone from human Androgen receptor
T3 sequence (P10275 whole entry): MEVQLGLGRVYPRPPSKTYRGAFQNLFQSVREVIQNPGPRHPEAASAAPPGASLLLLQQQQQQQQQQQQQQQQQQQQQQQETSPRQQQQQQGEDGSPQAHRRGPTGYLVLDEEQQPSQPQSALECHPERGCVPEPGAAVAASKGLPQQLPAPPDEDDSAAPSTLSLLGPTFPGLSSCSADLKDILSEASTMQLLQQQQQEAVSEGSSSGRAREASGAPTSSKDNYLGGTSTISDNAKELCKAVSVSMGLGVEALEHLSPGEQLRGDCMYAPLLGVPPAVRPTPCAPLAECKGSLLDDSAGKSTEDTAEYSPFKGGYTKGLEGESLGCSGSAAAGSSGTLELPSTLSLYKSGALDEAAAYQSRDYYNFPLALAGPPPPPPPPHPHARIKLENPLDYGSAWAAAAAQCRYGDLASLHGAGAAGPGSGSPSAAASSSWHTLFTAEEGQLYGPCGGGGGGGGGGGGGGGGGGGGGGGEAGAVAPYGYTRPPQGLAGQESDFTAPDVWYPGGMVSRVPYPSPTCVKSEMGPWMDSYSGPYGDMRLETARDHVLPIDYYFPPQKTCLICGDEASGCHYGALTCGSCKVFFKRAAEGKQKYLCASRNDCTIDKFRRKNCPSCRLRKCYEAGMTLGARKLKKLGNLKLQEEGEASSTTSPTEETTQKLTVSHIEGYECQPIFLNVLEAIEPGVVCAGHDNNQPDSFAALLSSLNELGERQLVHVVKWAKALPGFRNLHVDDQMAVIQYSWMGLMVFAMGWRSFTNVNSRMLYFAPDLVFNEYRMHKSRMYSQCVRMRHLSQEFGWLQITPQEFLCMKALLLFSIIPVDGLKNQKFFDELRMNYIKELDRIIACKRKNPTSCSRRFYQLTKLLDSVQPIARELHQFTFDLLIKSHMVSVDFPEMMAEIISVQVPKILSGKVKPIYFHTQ

[19] = target: T4, Estrogen receptor (Homo sapiens, UniProt P03372); test: Displacement of [3H]estradiol from human estrogen receptor alpha; procedure, shortened: as §2
T4 sequence (P03372 whole entry): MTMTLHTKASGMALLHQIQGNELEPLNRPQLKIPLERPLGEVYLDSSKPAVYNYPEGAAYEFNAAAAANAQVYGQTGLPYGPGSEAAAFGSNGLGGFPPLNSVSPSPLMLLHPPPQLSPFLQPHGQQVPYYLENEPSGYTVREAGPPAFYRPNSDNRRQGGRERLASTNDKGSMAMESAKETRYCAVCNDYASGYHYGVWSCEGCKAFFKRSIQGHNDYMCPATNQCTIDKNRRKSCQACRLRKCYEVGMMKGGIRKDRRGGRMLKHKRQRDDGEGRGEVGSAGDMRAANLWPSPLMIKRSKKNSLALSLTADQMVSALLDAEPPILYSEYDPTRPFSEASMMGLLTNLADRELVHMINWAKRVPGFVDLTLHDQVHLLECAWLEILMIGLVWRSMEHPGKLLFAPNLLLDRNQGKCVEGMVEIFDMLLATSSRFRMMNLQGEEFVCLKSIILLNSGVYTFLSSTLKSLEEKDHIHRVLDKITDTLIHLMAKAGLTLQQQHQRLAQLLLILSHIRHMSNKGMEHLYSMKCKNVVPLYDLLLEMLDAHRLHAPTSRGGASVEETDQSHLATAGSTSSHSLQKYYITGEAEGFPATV

[20] = target: T1, Glucocorticoid receptor; test: Displacement of [3H]dexamethasone from human Glucocorticoid receptor (GR); Value ranges from 379-840 nM; procedure, shortened: as §1
[21] = target: T1, Glucocorticoid receptor; test: Displacement of [3H]dexamethasone from human Glucocorticoid receptor (GR); Value ranges from 215-217 nM; procedure, shortened: as §1
[22] = target: T1, Glucocorticoid receptor; test: Displacement of [3H]dexamethasone from human Glucocorticoid receptor (GR); Value ranges from 3-3 nM
[23] = target: T1, Glucocorticoid receptor; test: Displacement of [3H]dexamethasone from human Glucocorticoid receptor (GR); Value ranges from 44-53 nM

IC50 [4]: 0.031 µM | IC50 [2]: 0.296 µM
SMILES: CCOC(=O)c1cccc(C2Oc3cccc(OC)c3-c3ccc(NS(C)(=O)=O)cc32)c1 (stereo not drawn)

IC50 [6]: 1.81 µM | IC50 [7]: 0.892 µM
SMILES: CS(=O)(=O)Nc1ccc2c(c1)C(c1ccccc1)Oc1cccc(O)c1-2 (stereo not drawn)

IC50 [8]: 0.01 µM | IC50 [2]: 0.129 µM
SMILES: COc1cccc2c1-c1ccc(NS(C)(=O)=O)cc1C(c1ccc(Cl)cc1)O2 (stereo not drawn)

IC50 [11]: 0.041 µM | IC50 [2]: 0.121 µM
SMILES: COc1cccc2c1-c1ccc(NS(=O)(=O)N(C)C)cc1C(c1ccccc1)O2 (stereo not drawn)

IC50 [13]: 0.812 µM | IC50 [2]: 0.665 µM
SMILES: COc1ccccc1C1Oc2cccc(OC)c2-c2ccc(NS(C)(=O)=O)cc21 (stereo not drawn)

IC50 [14]: 0.061 µM | IC50 [2]: 0.388 µM
SMILES: CCOC(=O)c1ccc(C2Oc3cccc(OC)c3-c3ccc(NS(C)(=O)=O)cc32)cc1 (stereo not drawn)

IC50 [16]: 0.162 µM | IC50 [17]: 0.002 µM | IC50 [18]: 8.73 µM | IC50 [19]: > 10 µM | IC50 [2]: 0.057 µM
SMILES: CS(=O)(=O)Nc1ccc2c(c1)C(c1ccccc1)Oc1cccc(OC(F)F)c1-2 (stereo not drawn)

IC50 [21]: 0.216 µM
SMILES: COc1cccc2c1-c1ccc(NS(C)(=O)=O)cc1C(c1cccc(O)c1)O2 (stereo not drawn)

IC50 [16]: 2.15 µM | IC50 [22]: 0.003 µM | IC50 [18]: > 10 µM | IC50 [19]: > 10 µM | IC50 [2]: 0.147 µM
SMILES: COc1cccc2c1-c1ccc(NS(C)(=O)=O)cc1C(c1cccc(Cl)c1)O2 (stereo not drawn)

IC50 [23]: 0.048 µM | IC50 [2]: 0.434 µM
SMILES: COc1cccc2c1-c1ccc(NS(C)(=O)=O)cc1C(c1cccc(Oc3ccccc3)c1)O2 (stereo not drawn)

Second part, the compound before the results:

SMILES: COc1cccc2c1-c1ccc(N)cc1C(c1ccccc1)O2 (stereo not drawn)
IC50 [1]: 1.94 µM | IC50 [2]: 2.02 µM

SMILES: CCOc1ccc(CC2Oc3cccc(OC)c3-c3ccc(NS(C)(=O)=O)cc32)cc1 (stereo not drawn)
IC50 [3]: 0.548 µM

SMILES: CS(=O)(=O)Nc1ccc2c(c1)C(c1ccccc1)Oc1cccc(-c3cccs3)c1-2 (stereo not drawn)
IC50 [5]: 0.656 µM

SMILES: COc1cccc2c1-c1ccc(NCc3ccccc3)cc1C(c1ccccc1)O2 (stereo not drawn)
IC50 [9]: 0.91 µM | IC50 [2]: 0.402 µM

SMILES: COc1cccc2c1-c1ccc(NC(C)=O)cc1C(c1ccccc1)O2 (stereo not drawn)
IC50 [10]: 0.117 µM | IC50 [2]: 0.069 µM

SMILES: CS(=O)(=O)Nc1ccc2c(c1)C(c1ccccc1)Oc1cccc(CO)c1-2 (stereo not drawn)
IC50 [12]: 0.18 µM

SMILES: COc1cccc2c1-c1ccc(N(C)S(C)(=O)=O)cc1C(c1ccccc1)O2 (stereo not drawn)
IC50 [15]: 1.05 µM | IC50 [2]: 0.21 µM

SMILES: CCNc1ccc2c(c1)C(c1ccccc1)Oc1cccc(OC)c1-2 (stereo not drawn)
IC50 [20]: 0.564 µM | IC50 [2]: 0.382 µM
